Data taken from EPA's CvTdb concentration-time database.
Values joined by “and” are separate entries in the source; they are usually repeats but may differ in a detail not shown here. Equal entries are not always repeated.

What was measured:
rat [1] = assay: concentration in blood after dosing; conditions: dosed: 1,3-butadiene, inhalation, duration: 6 hr, Sprague Dawley
human [2] = assay: concentration in expired air after dosing; negative times count back from the end of exposure; conditions: dosed: 1,3-butadiene, 5 ppm, inhalation, duration: 120 min
Outline: (§1)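 Data points giving concentration or amount against time came from published in vivo toxicokinetic studies and from two structured collections. PubMed searching, classifier screening and manual review located the studies. Most points were digitised from plot screenshots using WebPlotDigitizer, the rest were copied from tables, and all keep their reported units.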

human [3] = assay: concentration in blood after dosing; conditions: dosed: tert-amyl methyl ether
Outline: as §1

human [4] = assay: concentration in blood after dosing; negative times count back from the end of exposure; conditions: dosed: tert-amyl methyl ether, 15 ppm, inhalation, duration: 4 hr, male
Outline: as §1

Rat [5] = assay: concentration in plasma after dosing; conditions: dosed: Tamoxifen citrate, 0.3 mg/kg, iv, Female, Sprague-Dawley
Rat [6] = assay: concentration in plasma after dosing; conditions: dosed: Tamoxifen citrate, 0.3 mg/kg, iv, Male, Sprague-Dawley
Rat [7] = assay: concentration in plasma after dosing; conditions: dosed: Tamoxifen citrate, 0.3 mg/kg, iv, Female, Sprague-Dawley; remark: listed apart in the source
Rat [8] = assay: concentration in plasma after dosing; conditions: dosed: Tamoxifen citrate, 0.3 mg/kg, iv, Male, Sprague-Dawley; remark: listed apart in the source
Rat [9] = assay: concentration in plasma after dosing; conditions: dosed: Tamoxifen citrate, 0.3 mg/kg, iv, Sprague-Dawley
Rat [10] = assay: concentration in plasma after dosing; conditions: dosed: Tamoxifen citrate, 0.3 mg/kg, iv, Male, Sprague-Dawley; remark: listed apart in the source
Rat [11] = assay: concentration in plasma after dosing; conditions: dosed: Tamoxifen citrate, 0.3 mg/kg, iv, Male, Sprague-Dawley; remark: listed apart in the source
Rat [12] = assay: concentration in plasma after dosing; conditions: dosed: Tamoxifen citrate, 0.3 mg/kg, iv, Female, Sprague-Dawley; remark: listed apart in the source
Rat [13] = assay: concentration in plasma after dosing; conditions: dosed: Tamoxifen citrate, 0.3 mg/kg, iv, Female, Sprague-Dawley; remark: listed apart in the source

C=CC=C [1,3-butadiene]
Conditions | concentration in blood [nM] | concentration in expired air [ppm]
human [2], -0.1653 h, during exposure | – | 4.58
human [2], -0.3284 h, during exposure | – | 4.31
human [2], -0.6614 h, during exposure | – | 4.14
human [2], -0.8313 h, during exposure | – | 3.79
human [2], -0.9977 h, during exposure | – | 3.77
human [2], -1.168 h, during exposure | – | 4.56
human [2], -1.331 h, during exposure | – | 4.38
human [2], -1.501 h, during exposure | – | 3.62
human [2], -1.67 h, during exposure | – | 4.25
human [2], -1.834 h, during exposure | – | 3.95
rat [1], 1.898 h, 63 ppm | 1290 | –
rat [1], 1.898 h, 616 ppm | 15300 | –
rat [1], 1.898 h, 1249 ppm | 31200 | –
rat [1], 2.9 h, 63 ppm | 1400 | –
rat [1], 2.9 h, 616 ppm | 17200 | –
rat [1], 2.9 h, 1249 ppm | 35400 | –
rat [1], 3.895 h, 63 ppm | 1250 | –
rat [1], 3.895 h, 616 ppm | 16500 | –
rat [1], 3.903 h, 1249 ppm | 38700 | –
rat [1], 5.893 h, 616 ppm | 18500 | –
rat [1], 5.901 h, 63 ppm | 1260 | –
rat [1], 5.901 h, 1249 ppm | 39600 | –
rat [1], 5.931 h, 1249 ppm | 9110 | –
rat [1], 5.962 h, 1249 ppm | 6000 | –
rat [1], 5.977 h, 63 ppm | 342 | –
rat [1], 5.993 h, 616 ppm | 4050 | –
rat [1], 6.016 h, 1249 ppm | 7440 | –
rat [1], 6.077 h, 63 ppm | 286 | –
rat [1], 6.092 h, 616 ppm | 2800 | –
rat [1], 6.092 h, 1249 ppm | 4210 | –
rat [1], 6.176 h, 1249 ppm | 4260 | –
rat [1], 6.184 h, 616 ppm | 3100 | –
rat [1], 6.23 h, 63 ppm | 198 | –
rat [1], 6.314 h, 63 ppm | 181 | –
rat [1], 6.329 h, 616 ppm | 2350 | –
rat [1], 6.391 h, 63 ppm | 101 | –

human [2]
Conditions | concentration in expired air [ppm]
0.1234 h | 0.329
0.1404 h | 0.298
0.1642 h | 0.278
0.1948 h | 0.278
0.2288 h | 0.267
0.2661 h | 0.267
0.3375 h | 0.226
0.402 h | 0.206
0.436 h | 0.185
0.4734 h | 0.175
0.5006 h | 0.144
0.5447 h | 0.144
0.6059 h | 0.144
0.6602 h | 0.123
0.701 h | 0.123
0.7588 h | 0.103
0.8029 h | 0.103
0.8505 h | 0.0823
0.9049 h | 0.0823
16 s | 4.55
77 s | 0.782
126 s | 0.535
200 s | 0.473
249 s | 0.35
334 s | 0.37

CCC(C)(C)OC [tert-amyl methyl ether]
human [3], inhalation, duration: 4 hr
Conditions | concentration in blood [nM]
0 h, 3.8 ppm | 589
2.022 h, 3.8 ppm | 208
2.034 h, 38.4 ppm | 1350
3.985 h, 38.4 ppm | 801
4.008 h, 3.8 ppm | 139
6.018 h, 38.4 ppm | 611
6.02 h, 3.8 ppm | 111
7.969 h, 38.4 ppm | 438
9.976 h, 38.4 ppm | 225
10.01 h, 3.8 ppm | 85
12.01 h, 38.4 ppm | 183
12.05 h, 3.8 ppm | 73.7
99 s, 38.4 ppm | 4500

human [3], oral
Conditions | concentration in blood [nM]
1.016 h, 15 mg | 145
1.043 h, 5 mg | 60.8
2.059 h, 15 mg | 70.2
2.113 h, 5 mg | 29.4
3.073 h, 5 mg | 13.9
4.009 h, 15 mg | 33
4.034 h, 5 mg | 9.2
6.041 h, 15 mg | 19.9
6.064 h, 5 mg | 6.34
8.046 h, 15 mg | 16.9
8.067 h, 5 mg | 3.85
9.995 h, 15 mg | 9.91
10.04 h, 5 mg | 3.13
12 h, 15 mg | 4.16

human [4]
Conditions | concentration in blood [nM]
0.7676 h | 2300
1.198 h | 1900
2.571 h | 1140
7.198 h | 344
19.78 h | 86.8
338 s | 4220

human [4], during exposure
Conditions | concentration in blood [nM]
-4 h | 6.05
-3.022 h | 1710
-1.895 h | 3490
-0.981 h | 3580

CC/C(=C(\c1ccccc1)c1ccc(OCCN(C)C)cc1)c1ccccc1 [Tamoxifen, free base]
concentration in plasma [ng/mL]
Conditions | Rat [5] | Rat [6] | Rat [7] | Rat [8] | Rat [10] | Rat [11] | Rat [12] | Rat [13]
0.25 h | 9.8 | 27.8 | – | – | 17.9 | 23.4 | 19.2 | 10.6
0.5 h | 7.72 | 21.3 | – | – | 14 | 17.5 | 16.9 | 11.7
1 h | 6.48 | 12.5 | 11.8 | 5.39 | 9.45 | 11.1 | 12.4 | 7.86
2 h | 6.85 | 7.97 | 6.28 | 5.6 | 5.39 | 6.63 | 8.82 | 6.98
4 h | 5.08 | 4.45 | 4.6 | 5.43 | 13 | 4.12 | 4.36 | 4.36
8 h | – | – | – | 4.84 | – | – | – | –

concentration in plasma, Rat [9]
Conditions | 0.25 h | 0.5 h | 1 h | 2 h | 4 h | 8 h
Female | 7.64 ng/mL and 17.2 ng/mL | 7.57 ng/mL and 13.4 ng/mL | 5.28 ng/mL | – | – | –
Male | 7.83 ng/mL | 8.42 ng/mL | 5.43 ng/mL | 4.66 ng/mL | 5.32 ng/mL | 5.19 ng/mL
